ALR inh – blocks human ALR sulfhydryl oxidase activity; P55789; inhibition, % (test concentration not listed); hit rate 3.8% among 290,000; purified ALR, DTT oxidation, H2O2 HRP-luminol luminescence; AID 485317;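 active = mean replicate inhibition above about 79%, with every replicate also reaching it, limit read from the data; inconclusive = only one of the two criteria met; inactive = mean below limit and not every replicate reaching it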
Target sequence (P55789 whole entry, looked up): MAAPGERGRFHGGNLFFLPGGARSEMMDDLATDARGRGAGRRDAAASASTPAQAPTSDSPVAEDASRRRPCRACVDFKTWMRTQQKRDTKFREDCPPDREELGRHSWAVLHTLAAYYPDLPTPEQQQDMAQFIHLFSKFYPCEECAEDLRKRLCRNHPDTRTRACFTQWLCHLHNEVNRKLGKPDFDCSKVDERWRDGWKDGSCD
FAS TE block – blocks the thioesterase domain of human fatty acid synthase. AID 602261. recombinant FAS-TE, OMFH fluorogenic substrate, fluorescence endpoint. hit rate 0.67% among 360,000. inhibition, % at 15 µM;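 active = compounds whose normalised, plate-corrected inhibition of enzyme fluorescence in the single-dose primary screen is 50% or more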
Rtt109 Vps75 – blocks Candida albicans Rtt109/Vps75 acetyltransferase activity; hit rate 0.16% among 330,000; inhibition, % at 34.9 µM; purified Rtt109/Vps75, ThioGlo CoA-SH fluorescence, 4 h;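 active = inhibition of at least 50% in every replicate; inconclusive = best replicate reaches 50% inhibition but some replicates fall short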
PfM18AAP inh – PfM18AAP enzyme inhibition; recombinant PfM18AAP, H-Glu-NHMec fluorogenic cleavage; inhibition, % at 7.35 µM; hit rate 1.2% among 290,000;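 active = inhibition above the campaign mean inhibition over all tested compounds plus 3 SD, cut at about 28% in these data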
HDAC3 inh – inhibitors of human histone deacetylase 3 | recombinant HDAC3, fluorogenic peptide/trypsin coupled, fluorescence | inhibition, % at 8.3 µM | hit rate 0.15% among 320,000 | AID 2718; in the data active = inhibition above about 26%, passing the limit was not always enough; inconclusive = no clear call, values can overlap the other calls
UCH37 DUB inh – human UCH37 deubiquitinating enzyme inhibition; Q9Y5K5; inhibition, % (concentration not given with the values); hit rate 0.33% among 330,000; purified proteasome/UCH37, Ub-AMC cleavage fluorescence;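 active = mean inhibition over replicate wells above about 20%, limit read from the data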
Target sequence (Q9Y5K5 whole entry, looked up): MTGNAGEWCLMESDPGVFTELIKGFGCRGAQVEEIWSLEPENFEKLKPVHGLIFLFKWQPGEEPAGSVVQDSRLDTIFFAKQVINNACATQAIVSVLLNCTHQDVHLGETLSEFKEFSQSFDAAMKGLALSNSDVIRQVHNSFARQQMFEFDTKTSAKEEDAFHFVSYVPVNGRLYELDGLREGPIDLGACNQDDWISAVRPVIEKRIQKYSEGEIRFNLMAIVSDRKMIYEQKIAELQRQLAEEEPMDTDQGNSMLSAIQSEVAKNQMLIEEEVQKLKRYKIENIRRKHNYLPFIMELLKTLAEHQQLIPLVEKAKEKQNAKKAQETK
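Signal – fluorescence, ex 355 nm, em 460 nm · System – Proteasome-bound UCH37 · Input – 0.15 nM proteasome as dispensed · Timing – 30 min preincubation with enzyme, 25 min cleavage at room temperature · Read-out basis – percent inhibition of cleavage signal versus uninhibited and no-proteasome wells · Medium – Tris-HCl pH 7.4 with ATP-MgCl2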
Hits are given with their value; - = inactive; ? = inconclusive; . = not tested or not shown. Rows were chosen to be rich in hits. Some 4.6% of all compounds tested hit in one or more screens of this group.

SMILES	ALR inh	FAS TE block	Rtt109 Vps75	PfM18AAP inh	HDAC3 inh	UCH37 DUB inh
COc1ccc(C=NNC(=O)c2cccc(NC(=O)c3ccc(Cl)cc3)c2)c(OC)c1	.	.	.	.	.	-
Cc1[nH]c2ccccc2c1Cc1n[nH]c(=S)n1C	-	-	-	-	-	-
COc1ccc(-c2nn(-c3ccccc3)cc2C(=O)N2CCN(S(=O)(=O)c3ccccc3C#N)CC2)cc1	-	-	-	.	-	-
CC(C)(C)c1ccc(C(=O)Nc2nnc(SCC(=O)NCC3CCCO3)s2)cc1 (centres undefined)	-	-	-	-	-	-
Oc1c(C(c2cccs2)N2CCC3(CC2)OCCO3)sc2ncnn12 (centres undefined)	-	-	-	-	-	-
Cc1ccc(S(=O)(=O)NN=Cc2ccccc2F)cc1[N+](=O)[O-]	.	.	.	.	.	-
O=C(Cc1cc(=O)[nH][nH]1)NN=Cc1cccc(Cl)c1Cl	.	.	.	.	.	-
COc1ccc(CN2C(=O)C3C4C=CC(C4)C3C2=O)cc1 (centres undefined)	100	-	-	-	-	-
Cc1csc(NC(=O)CSc2nnc(C)c(=O)n2N)n1	99	-	-	-	-	-
COc1ccc(O)c(C(=O)c2cnn(C(=O)c3cc(C)oc3C)c2)c1	-	-	-	-	-	-
O=C(O)CCSc1nc2ccccc2s1	99	-	-	-	-	-
COc1cc(-c2nc3ccccn3c2/N=C/c2ccc(F)cc2)ccc1O	95	-	-	-	-	.
Cc1cc2oc3cc(NCCC4CCCN4C)ccc3c(=O)c2cc1C (centres undefined)	91	-	-	.	-	-
CSc1nc(=S)cc(C)[nH]1	.	-	-	43	.	-
Cc1noc(C)c1C(=O)N1CCCC1	-	-	-	-	-	-
CC(=NNC(=O)c1cccc(S(=O)(=O)Nc2cccc(Cl)c2)c1)c1cccs1	.	.	.	.	.	-
COc1ccc(C=NNC(=O)c2ccc(COc3cccc4cccnc34)cc2)cc1O	.	.	.	.	.	-
CC(C)Cn1c(-c2csc(C(C)C)c2)n[nH]c1=S	94	-	-	-	-	-
S=c1[nH]nc(COc2ccccc2)n1/N=C/c1ccc(Br)s1	95	-	-	-	-	.
Nc1nnc(N2CCc3ccccc32)s1	99	-	-	-	-	-
O=C(CCc1ccccc1)N1CCN(c2ccccc2F)CC1	-	-	-	-	-	-
COc1cc(C=NNC(=O)CCN2CCN(C)CC2)cc2c1OCO2	.	.	.	.	.	-
O=C(NC1CCCCCCC1)c1ccccc1O	.	-	-	-	-	-
O=c1c2ccccc2nc(COc2ccccc2)n1/N=C/c1ccc(O)cc1O	77	-	-	-	-	.
CN(C)c1ccc(NC(=O)c2cccc(N3C(=O)C4C5C=CC(C5)C4C3=O)c2)cc1 (centres undefined)	99	-	-	-	-	-
SMILES	ALR inh	FAS TE block	Rtt109 Vps75	PfM18AAP inh	HDAC3 inh	UCH37 DUB inh
O=C(CNc1cccc(C(F)(F)F)c1)Nc1cccc(S(=O)(=O)N2CCCC2)c1	-	-	-	.	-	-
C=CCn1c(SCC(=O)Nc2nc(C)cs2)nnc1C(CO)NC(=O)c1ccccc1 (centres undefined)	85	-	-	-	-	-
COc1ccc(C(=O)NNS(=O)(=O)c2ccc(OC)cc2)cc1	87	-	-	-	-	-
C/C(C=NN1CCN(Cc2ccc(C)cc2)CC1)=C/c1ccccc1	.	.	.	.	.	-
O=C(CCCc1c[nH]c2ccccc12)NCc1cccs1	90	-	-	-	-	-
Cc1cc(C)c2nc(N3C(=O)C(O)=C(C(=O)c4ccco4)C3c3cccc(O)c3)sc2c1 (centres undefined)	99	-	-	.	-	-
COc1ccc(OCC(=O)N/N=C/c2ccc(N(C)C)cc2)cc1	98	-	-	-	-	.
CCOC(=O)c1ccc(NC(=O)CSC(=S)N2CCOCC2)cc1	100	-	-	-	-	-
C=CCOc1cccc(CNc2ccc3[nH]c(=O)[nH]c3c2)c1	99	-	-	-	-	.
O=C(NCc1ccccn1)C(=O)NCC(c1ccco1)N1CCN(c2ccc(F)cc2)CC1 (centres undefined)	98	-	-	-	-	-
CCN(CC)c1ccc(NC(=S)NC(=O)c2cccs2)cc1	98	-	-	-	-	-
CCn1c(N)c(C(=O)Nc2ccccc2C(=O)OC)sc1=S	-	-	-	-	-	-
CCOc1ccc(CNc2nc3ccccc3n2C)cc1	-	-	-	-	-	-
CCNc1nc(=S)nc(NC(C)C)[nH]1	-	-	-	30	-	-
Cc1cc(C=NNC(=O)C(=O)NCc2ccccn2)c(C)n1-c1ccccc1	.	.	.	.	.	-
CCCn1c(SCC(=O)Nc2ccc(Cl)cc2F)nc(O)cc1=O	98.7	-	-	.	-	-
Cc1cc(C)c(NC(=O)COC(=O)c2ccc([N+](=O)[O-])s2)c(C)c1	-	-	-	-	-	-
CC(=O)Nc1ccc(OCC(O)CN2CCN(c3cccc(Cl)c3)CC2)cc1 (centres undefined)	99	-	.	-	-	-
O=C1C2C3C=CC(C3)C2C(=O)N1c1ccc2ccccc2n1 (centres undefined)	-	-	-	-	-	32
COc1ccc(CNC(=O)COC(=O)c2ccc(S(=O)(=O)N3CCCCC3)cc2)cc1	.	-	51.9	.	-	-
CC(CC(=O)Nc1ccc(OCc2ccccc2)cc1)=NNC(=O)C(=O)Nc1ccccc1C	.	.	.	.	.	-
CCCCC(NC(=O)CCc1c(C)c2cc3c4c(oc3c(C)c2oc1=O)CCCC4)C(=O)O (centres undefined)	96	-	-	-	-	-
CC1(C)CC(=O)C2=C(C1)OC(N)=C(C#N)C2c1cccs1 (centres undefined)	96	-	-	-	-	-
CSc1nncc(C(C)=NNc2ccccc2)n1	.	.	.	.	.	-
O=C(NN=Cc1ccc(-c2cccc(C(F)(F)F)c2)o1)c1cccc(F)c1	.	.	.	.	.	-
SMILES	ALR inh	FAS TE block	Rtt109 Vps75	PfM18AAP inh	HDAC3 inh	UCH37 DUB inh
CC1CCN(S(=O)(=O)c2cccc(-c3cn4cc(Cl)ccc4n3)c2)CC1	-	-	-	-	-	-
NS(=O)(=O)c1ccc(CCNC(=O)c2ccc3c(c2)N(Cc2ccccc2)CCS3)cc1	-	-	-	-	-	-
Cc1cc(C(=O)NC2CCCc3c2cnn3-c2ccc(C)c(C)c2)no1 (centres undefined)	88.8	-	-	-	-	-
CC1CC(C)CN(S(=O)(=O)c2cccc3cccnc23)C1 (centres undefined)	92	-	-	.	-	-
C#CCNC(=O)C1=C[C@H](c2ccc(Br)cc2)[C@@H](CCCO)[C@H](OCC)O1	-	-	-	-	-	-
COc1ccc(N2C(=O)CS(=O)C(c3ccccc3)C2=O)cc1 (centres undefined)	98.3	-	-	-	-	-
CCCn1c(CCC(=O)O)ccc1-c1ccccc1	-	-	-	-	-	-

Assay outcomes deposited in PubChem by several laboratories.
